Assay results from ChEMBL document CHEMBL1139438, “Synthesis of N3,5'-cyclo-4-(beta-D-ribofuranosyl)-vic-triazolo[4,5-b]pyridin-5-one, a novel compound with anti-hepatitis C virus activity” (J Med Chem, 2004).

Experiments:
Human respirovirus 3 = test: Effective concentration required for antiviral activity against Parainfluenza virus; assay type: functional, organism-based
Hepatitis B virus [1] = test: Effective concentration required for 90% of antiviral activity against hepatitis B virus; assay type: functional
Measles morbillivirus = test: Effective concentration required for antiviral activity against measles virus; assay type: functional, organism-based
[2] = Effective concentration required for antiviral activity against punta toro A virus; assay type: functional
Influenza B virus = test: Effective concentration required for antiviral activity against Influenza B virus; assay type: functional, organism-based
[3] = test system: Respiratory syncytial virus; test: Effective concentration required for antiviral activity against respiratory syncytial virus; assay type: functional, organism-based; details: human respiratory syncytial virus
Yellow fever virus = test: Effective concentration required for antiviral activity against yellow fever virus; assay type: functional, organism-based
[4] = Concentration required for cytotoxic activity against african green monkey kidney MA-104 cell line was determined using neutral red method; assay type: functional; details: Cercopithecidae, MA104
[5] = Concentration required for cytotoxic activity against african green monkey kidney B-SC-1 cell line was determined using neutral red method; assay type: functional; details: Cercopithecidae, BSC-1
LLC-MK2 = test: Concentration required for cytotoxic activity against rhesus monkey kidney LLC-MK2 cell line was determined using neutral red method; assay type: functional, Cercopithecidae; details: Macaca mulatta
CCRF-CEM = test: Concentration required for cytotoxic activity against human T-cell lymphoma CEM cell line was determined using MST dye; assay type: functional
Summary of the method: (§1)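 Cytotoxicity was read with an MTS-dye cell proliferation assay and expressed as CC50 (µM).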

[6] = Effective concentration required for antiviral activity against west Nile virus; assay type: functional
Huh-7 [7] = test: Effective concentration required for reduction in subgenomic hepatitis C virus replicon RNA levels in Huh-7 cells after 96 hr of compound exposure; assay type: functional, cell-based; details: Homo sapiens, Huh-7, 96 h
Summary of the method: (§2)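 HCV subgenomic replicon-bearing Huh-7 cells were seeded at 1000 cells/well in 96-well plates, with compound added immediately after seeding, and incubated for 96 h. Total cellular RNA was isolated. Replicon RNA and a ribosomal RNA internal control were amplified by single-step multiplex real-time RT-PCR. HCV RNA was normalized to rRNA by ΔΔCt and calibrated against the no-drug control. Recombinant interferon alpha-2a was the positive control.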

Hepatitis B virus [8] = test: Effective concentration required for antiviral activity against hepatitis B virus; assay type: functional, organism-based
MDCK = test: Concentration required for cytotoxic activity against madin darby canine kidney MDCK cell line was determined using neutral red method; assay type: functional; details: Canis lupus familiaris
unidentified adenovirus = test: Effective concentration required for antiviral activity against adenovirus type 1; assay type: functional, organism-based, Human adenovirus 1
Huh-7 [9] = test: Concentration required for cytotoxic activity against human hepatocellular carcinoma Huh-7 cell line was determined using MST dye; assay type: functional; summary of the method: as §1
Huh-7 [10] = test: Effective concentration required for 90% reduction in subgenomic hepatitis C virus replicon RNA levels in Huh-7 cells after 96 hr of compound exposure; assay type: functional; details: Homo sapiens, Huh-7, 96 h; summary of the method: as §2
[11] = Effective concentration required for 90% of antiviral activity against bovine viral diarrhoea virus; assay type: functional, Bovine viral diarrhea virus 1; details: Bovine viral diarrhea virus isolates and strains
Vero [12] = test: Concentration required for cytotoxic activity against african green monkey kidney Vero cell line was determined using MST dye; assay type: functional; details: Chlorocebus sabaeus; summary of the method: as §1
Vero [13] = test: Concentration required for cytotoxic activity against african green monkey kidney Vero cell line was determined using neutral red dye; assay type: functional; details: Chlorocebus sabaeus
[14] = test system: Human immunodeficiency virus; test: Effective concentration required for 90% of antiviral activity against human immunodeficiency virus; assay type: functional; details: Human immunodeficiency virus 1
KB = test: Concentration required for cytotoxic activity against human epidermoid carcinoma of the nasopharynx KB cell line was determined using neutral red method; assay type: functional
Human alphaherpesvirus 1 [15] = test: Effective concentration required for 90% of antiviral activity against herpes simplex virus type 1
[16] = Effective concentration required for antiviral activity against pinchinde virus; assay type: functional
HepG2 = test: Concentration required for cytotoxic activity against human hepatocellular carcinoma HepG2 cell line was determined using MST dye; assay type: functional; summary of the method: as §1
SK-MEL-28 = test: Concentration required for cytotoxic activity against human malignant melanoma SK-MEL-28 cell line was determined using MST dye; assay type: functional; summary of the method: as §1
Influenza A virus = test: Effective concentration required for antiviral activity against Influenza A virus; assay type: functional, organism-based
[17] = Effective concentration required for antiviral activity against bovine viral diarrhoea virus; assay type: functional, Bovine viral diarrhea virus 1
[18] = test system: Human immunodeficiency virus; test: Effective concentration required for antiviral activity against human immunodeficiency virus; assay type: functional, organism-based; details: Human immunodeficiency virus 1
CV-1 = test: Concentration required for cytotoxic activity against african green monkey kidney CV-1 cell line was determined using neutral red method; assay type: functional, Cercopithecidae; details: Chlorocebus aethiops
Human rhinovirus sp. = test: Effective concentration required for antiviral activity against rhinovirus; assay type: functional, organism-based, Enterovirus
PBMC = test: Concentration required for cytotoxic activity against primary human peripheral blood mononuclear PBM cell line was determined using MST dye; assay type: functional; summary of the method: as §1
Human alphaherpesvirus 1 [19] = test: Effective concentration required for antiviral activity against herpes simplex virus type 1
A549 = test: Concentration required for cytotoxic activity against human lung carcinoma A-549 cell line using neutral red method; assay type: functional

O=c1ccc2nnn3c2n1C1O[C@H](C3)[C@@H](O)[C@H]1O
EC50 (Human respirovirus 3): > 100 µM | EC90 (Hepatitis B virus [1]): > 100 µM | EC50 (Measles morbillivirus): > 100 µM | EC50 [2]: > 100 µM | EC50 (Influenza B virus): 28 µM | EC50 [3]: > 100 µM | EC50 (Yellow fever virus): > 100 µM | CC50 [4]: > 100 µM | CC50 [5]: > 100 µM | CC50 (LLC-MK2): > 100 µM | CC50 (CCRF-CEM): 13.8 µM | EC50 [6]: > 100 µM | EC50 (Huh-7 [7]): 19.7 µM | EC50 (Hepatitis B virus [8]): > 100 µM | CC50 (MDCK): > 100 µM | EC50 (unidentified adenovirus): > 100 µM | CC50 (Huh-7 [9]): 49.6 µM | EC90 (Huh-7 [10]): 79.8 µM | EC90 [11]: > 100 µM | CC50 (Vero [12]): > 100 µM | CC50 (Vero [13]): > 100 µM | EC90 [14]: > 100 µM | CC50 (KB): > 100 µM | EC90 (Human alphaherpesvirus 1 [15]): > 100 µM | EC50 [16]: > 100 µM | CC50 (HepG2): 74.4 µM | CC50 (SK-MEL-28): > 100 µM | EC50 (Influenza A virus): > 100 µM | EC50 [17]: > 100 µM | EC50 [18]: > 100 µM | CC50 (CV-1): > 100 µM | EC50 (Human rhinovirus sp.): > 100 µM | CC50 (PBMC): > 100 µM | EC50 (Human alphaherpesvirus 1 [19]): > 100 µM | CC50 (A549): > 100 µM
